Measured values from ChEMBL document CHEMBL4689842, “EUbOPEN Chemogenomics Library wave 1” (2021).

Test system: Fibroblast
Assay: Multiplex assay against human fibroblast
Format: toxicity, cell-based
In short: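 Live cells were stained at seeding with Hoechst33342, BioTracker Green Microtubule Cytoskeleton Dye, MitoTracker Red and Annexin V Alexa Fluor 680, then imaged on a CQ1 microscope at 37°C and 5% CO2 after compound addition. CellPathfinder machine-learning gating split cells into Hoechst high-intensity objects or normal cells. Normal cells were split into healthy, pyknosed or fragmented nuclei, and pyknosed cells into mitotic or apoptotic. Tubulin, mitochondrial-mass and membrane-permeability phenotypes are per cents of healthy-nucleus cells.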

[1] = 12 h, 1 µM, compound concentration 1 uM, replicate 1
[2] = 12 h, 1 µM, compound concentration 1 uM, replicate 2
[3] = 12 h, 10 µM, compound concentration 10 uM, replicate 1
[4] = 12 h, 10 µM, compound concentration 10 uM, replicate 2
[5] = 24 h, 1 µM, compound concentration 1 uM, replicate 1
[6] = 24 h, 1 µM, compound concentration 1 uM, replicate 2
[7] = 24 h, 10 µM, compound concentration 10 uM, replicate 1
[8] = 24 h, 10 µM, compound concentration 10 uM, replicate 2
[9] = 48 h, 1 µM, compound concentration 1 uM, replicate 1
[10] = 48 h, 1 µM, compound concentration 1 uM, replicate 2
[11] = 48 h, 10 µM, compound concentration 10 uM, replicate 1
[12] = 48 h, 10 µM, compound concentration 10 uM, replicate 2

COc1cc(Nc2nccc(-c3cnn4nc(OC)ccc34)n2)cc(C(F)(F)F)c1
Population Apoptotic (%) [1]: 42%
Population Fragmented Nuclei (%) [1]: 22%
Population Healthy Nuclei (%) [1]: 47%
Population Hoechst High Intensity Objects (%) [1]: 21%
Population Membrane Permeable-Phenotype (%) [1]: 25%
Population Mitochondria Different-Phenotype (%) [1]: 6%
Population Mitotic Cells (%) [1]: 57%
Population Normal (%) [1]: 78%
Population Pyknosed Nuclei (%) [1]: 30%
Population Tubulin-Different-Phenotype (%) [1]: 43%
Total Cell Count [1]: 87
Population Apoptotic (%) [2]: 50%
Population Fragmented Nuclei (%) [2]: 8%
Population Healthy Nuclei (%) [2]: 86%
Population Hoechst High Intensity Objects (%) [2]: 3%
Population Membrane Permeable-Phenotype (%) [2]: 2%
Population Mitochondria Different-Phenotype (%) [2]: 16%
Population Mitotic Cells (%) [2]: 50%
Population Normal (%) [2]: 96%
Population Pyknosed Nuclei (%) [2]: 5%
Population Tubulin-Different-Phenotype (%) [2]: 16%
Total Cell Count [2]: 44
Population Apoptotic (%) [3]: 57%
Population Fragmented Nuclei (%) [3]: 66%
Population Healthy Nuclei (%) [3]: 15%
Population Hoechst High Intensity Objects (%) [3]: 48%
Population Membrane Permeable-Phenotype (%) [3]: 13%
Population Mitochondria Different-Phenotype (%) [3]: 13%
Population Mitotic Cells (%) [3]: 42%
Population Normal (%) [3]: 51%
Population Pyknosed Nuclei (%) [3]: 17%
Population Tubulin-Different-Phenotype (%) [3]: 47%
Total Cell Count [3]: 283
Population Apoptotic (%) [4]: 33%
Population Fragmented Nuclei (%) [4]: 27%
Population Healthy Nuclei (%) [4]: 61%
Population Hoechst High Intensity Objects (%) [4]: 34%
Population Membrane Permeable-Phenotype (%) [4]: 3%
Population Mitochondria Different-Phenotype (%) [4]: 6%
Population Mitotic Cells (%) [4]: 66%
Population Normal (%) [4]: 65%
Population Pyknosed Nuclei (%) [4]: 11%
Population Tubulin-Different-Phenotype (%) [4]: 15%
Total Cell Count [4]: 82
Population Apoptotic (%) [5]: 75%
Population Fragmented Nuclei (%) [5]: 22%
Population Healthy Nuclei (%) [5]: 50%
Population Hoechst High Intensity Objects (%) [5]: 19%
Population Membrane Permeable-Phenotype (%) [5]: 8%
Population Mitochondria Different-Phenotype (%) [5]: 10%
Population Mitotic Cells (%) [5]: 25%
Population Normal (%) [5]: 80%
Population Pyknosed Nuclei (%) [5]: 27%
Population Tubulin-Different-Phenotype (%) [5]: 32%
Total Cell Count [5]: 92
Population Apoptotic (%) [6]: 45%
Population Fragmented Nuclei (%) [6]: 10%
Population Healthy Nuclei (%) [6]: 77%
Population Hoechst High Intensity Objects (%) [6]: 2%
Population Membrane Permeable-Phenotype (%) [6]: 4%
Population Mitotic Cells (%) [6]: 54%
Population Normal (%) [6]: 97%
Population Pyknosed Nuclei (%) [6]: 12%
Population Tubulin-Different-Phenotype (%) [6]: 19%
Total Cell Count [6]: 43
Population Apoptotic (%) [7]: 46%
Population Fragmented Nuclei (%) [7]: 57%
Population Healthy Nuclei (%) [7]: 21%
Population Hoechst High Intensity Objects (%) [7]: 54%
Population Membrane Permeable-Phenotype (%) [7]: 23%
Population Mitochondria Different-Phenotype (%) [7]: 11%
Population Mitotic Cells (%) [7]: 53%
Population Normal (%) [7]: 45%
Population Pyknosed Nuclei (%) [7]: 21%
Population Tubulin-Different-Phenotype (%) [7]: 42%
Total Cell Count [7]: 273
Population Apoptotic (%) [8]: 50%
Population Fragmented Nuclei (%) [8]: 26%
Population Healthy Nuclei (%) [8]: 56%
Population Hoechst High Intensity Objects (%) [8]: 29%
Population Membrane Permeable-Phenotype (%) [8]: 0%
Population Mitochondria Different-Phenotype (%) [8]: 23%
Population Mitotic Cells (%) [8]: 50%
Population Normal (%) [8]: 70%
Population Pyknosed Nuclei (%) [8]: 17%
Population Tubulin-Different-Phenotype (%) [8]: 11%
Total Cell Count [8]: 90
Population Apoptotic (%) [9]: 64%
Population Fragmented Nuclei (%) [9]: 32%
Population Healthy Nuclei (%) [9]: 50%
Population Hoechst High Intensity Objects (%) [9]: 11%
Population Mitochondria Different-Phenotype (%) [9]: 0%
Population Mitotic Cells (%) [9]: 35%
Population Normal (%) [9]: 88%
Population Pyknosed Nuclei (%) [9]: 17%
Population Tubulin-Different-Phenotype (%) [9]: 21%
Total Cell Count [9]: 92
Population Apoptotic (%) [10]: 66%
Population Fragmented Nuclei (%) [10]: 39%
Population Healthy Nuclei (%) [10]: 56%
Population Hoechst High Intensity Objects (%) [10]: 10%
Population Membrane Permeable-Phenotype (%) [10]: 17%
Population Mitochondria Different-Phenotype (%) [10]: 4%
Population Mitotic Cells (%) [10]: 33%
Population Normal (%) [10]: 89%
Population Pyknosed Nuclei (%) [10]: 4%
Population Tubulin-Different-Phenotype (%) [10]: 29%
Total Cell Count [10]: 82
Population Apoptotic (%) [11]: 69%
Population Fragmented Nuclei (%) [11]: 69%
Population Healthy Nuclei (%) [11]: 21%
Population Hoechst High Intensity Objects (%) [11]: 51%
Population Membrane Permeable-Phenotype (%) [11]: 10%
Population Mitochondria Different-Phenotype (%) [11]: 6%
Population Mitotic Cells (%) [11]: 30%
Population Normal (%) [11]: 48%
Population Pyknosed Nuclei (%) [11]: 9%
Population Tubulin-Different-Phenotype (%) [11]: 56%
Total Cell Count [11]: 291
Population Apoptotic (%) [12]: 50%
Population Fragmented Nuclei (%) [12]: 39%
Population Healthy Nuclei (%) [12]: 59%
Population Hoechst High Intensity Objects (%) [12]: 26%
Population Membrane Permeable-Phenotype (%) [12]: 4%
Population Mitochondria Different-Phenotype (%) [12]: 8%
Population Mitotic Cells (%) [12]: 50%
Population Normal (%) [12]: 73%
Population Pyknosed Nuclei (%) [12]: 1%
Population Tubulin-Different-Phenotype (%) [12]: 40%
Total Cell Count [12]: 205
